system: HepG2; assay: Antiproliferative activity against human HepG2 cells assessed as cell growth inhibition after 72 hrs by MTT assay; type: functional, cell-based; conditions: HepG2, 72 h
How it was run: (§1)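 HepG2, A549 or MDA-MB-231 cells grown in DMEM with 10% FBS and penicillin/streptomycin at 37 °C, 5% CO2. Seeded at 3×10^3 per well, left 24 h, then exposed to a range of concentrations for 72 h. MTT added for 4 h, formazan dissolved in DMSO, absorbance read at 550 nm. Mean ± SD, n=3.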

Row | SMILES | IC50
1 | Cc1ccccc1-c1cc(C(=O)N2CCC3(CC2)CC(=O)c2nn(C(C)(C)C)cc2O3)c2ccccc2n1 | > 10000 nM
2 | CC(C)(C)n1cc2c(n1)C(=O)CC1(CCN(C(=O)c3cc(N4CCNCC4)nc4ccccc34)CC1)O2 | 8570 nM
3 | COc1cc(C(=O)N2CCC3(CC2)CC(=O)c2nn(C(C)(C)C)cc2O3)c2ccccc2n1 | > 10000 nM
4 | CC(C)(C)n1cc2c(n1)C(=O)CC1(CCN(C(=O)c3cc(-c4ccc(Cl)cc4)nc4ccccc34)CC1)O2 | 630 nM
5 | CC(C)(C)n1cc2c(n1)C(=O)CC1(CCN(C(=O)c3cc(-c4ccccc4)nc4ccccc34)CC1)O2 | 2110 nM
6 | CCOc1cc(C(=O)N2CCC3(CC2)CC(=O)c2nn(C(C)(C)C)cc2O3)c2ccccc2n1 | > 10000 nM
7 | Cc1cc(C(=O)N2CCC3(CC2)CC(=O)c2nn(C(C)(C)C)cc2O3)c2ccccc2n1 | 9480 nM
8 | CC(C)(C)n1cc2c(n1)C(=O)CC1(CCN(C(=O)c3cc(N4CCOCC4)nc4ccccc34)CC1)O2 | 4570 nM
9 | CC(C)(C)n1cc2c(n1)C(=O)CC1(CCN(C(=O)c3cc(-c4ccccn4)nc4ccccc34)CC1)O2 | 1500 nM
10 | CC(C)(C)n1cc2c(n1)C(=O)CC1(CCN(C(=O)c3cc(-c4ccc(N)cc4)nc4ccccc34)CC1)O2 | 630 nM
11 | COc1ccc(-c2cc(C(=O)N3CCC4(CC3)CC(=O)c3nn(C(C)(C)C)cc3O4)c3ccccc3n2)cc1 | 2780 nM

target: T1, Acetyl-CoA carboxylase 1 (Homo sapiens, UniProt Q13085); assay: Inhibition of recombinant human C-terminal His-tagged ACC1 (1 to 2383 residues) expressed in baculovirus infected Sf9 insect cells at 0.1 uM preincubated for 15 mins followed by substrate addition and measured after 60 mins by ADP-glo luminescence assay relative to control; conditions: not given

Row | SMILES | inhibition
12 | Cc1ccccc1-c1cc(C(=O)N2CCC3(CC2)CC(=O)c2nn(C(C)(C)C)cc2O3)c2ccccc2n1 | 41.8%
13 | CC(C)(C)n1cc2c(n1)C(=O)CC1(CCN(C(=O)c3cc(N4CCNCC4)nc4ccccc34)CC1)O2 | 59.6%
14 | COc1cc(C(=O)N2CCC3(CC2)CC(=O)c2nn(C(C)(C)C)cc2O3)c2ccccc2n1 | 36.7%
15 | CC(C)(C)n1cc2c(n1)C(=O)CC1(CCN(C(=O)c3cc(-c4ccc(Cl)cc4)nc4ccccc34)CC1)O2 | 93.2%
16 | CC(C)(C)n1cc2c(n1)C(=O)CC1(CCN(C(=O)c3cc(-c4ccccc4)nc4ccccc34)CC1)O2 | 90.5%
17 | CCOc1cc(C(=O)N2CCC3(CC2)CC(=O)c2nn(C(C)(C)C)cc2O3)c2ccccc2n1 | 38.4%
18 | Cc1cc(C(=O)N2CCC3(CC2)CC(=O)c2nn(C(C)(C)C)cc2O3)c2ccccc2n1 | 55%
19 | CC(C)(C)n1cc2c(n1)C(=O)CC1(CCN(C(=O)c3cc(N4CCOCC4)nc4ccccc34)CC1)O2 | 56.9%
20 | CC(C)(C)n1cc2c(n1)C(=O)CC1(CCN(C(=O)c3cc(-c4ccccn4)nc4ccccc34)CC1)O2 | 84%
21 | CC(C)(C)n1cc2c(n1)C(=O)CC1(CCN(C(=O)c3cc(-c4ccc(N)cc4)nc4ccccc34)CC1)O2 | 94.1%
22 | COc1ccc(-c2cc(C(=O)N3CCC4(CC3)CC(=O)c3nn(C(C)(C)C)cc3O4)c3ccccc3n2)cc1 | 94.8%

system: MDA-MB-231; assay: Antiproliferative activity against human MDA-MB-231 cells assessed as cell growth inhibition after 72 hrs by MTT assay; type: functional, cell-based; conditions: MDA-MB-231, 72 h; how it was run: as §1

Row | SMILES | IC50
23 | Cc1ccccc1-c1cc(C(=O)N2CCC3(CC2)CC(=O)c2nn(C(C)(C)C)cc2O3)c2ccccc2n1 | > 10000 nM
24 | CC(C)(C)n1cc2c(n1)C(=O)CC1(CCN(C(=O)c3cc(N4CCNCC4)nc4ccccc34)CC1)O2 | 4200 nM
25 | COc1cc(C(=O)N2CCC3(CC2)CC(=O)c2nn(C(C)(C)C)cc2O3)c2ccccc2n1 | > 10000 nM
26 | CC(C)(C)n1cc2c(n1)C(=O)CC1(CCN(C(=O)c3cc(-c4ccc(Cl)cc4)nc4ccccc34)CC1)O2 | > 10000 nM
27 | CC(C)(C)n1cc2c(n1)C(=O)CC1(CCN(C(=O)c3cc(-c4ccccc4)nc4ccccc34)CC1)O2 | > 10000 nM
28 | CCOc1cc(C(=O)N2CCC3(CC2)CC(=O)c2nn(C(C)(C)C)cc2O3)c2ccccc2n1 | > 10000 nM
29 | Cc1cc(C(=O)N2CCC3(CC2)CC(=O)c2nn(C(C)(C)C)cc2O3)c2ccccc2n1 | 4860 nM
30 | CC(C)(C)n1cc2c(n1)C(=O)CC1(CCN(C(=O)c3cc(N4CCOCC4)nc4ccccc34)CC1)O2 | 3180 nM
31 | CC(C)(C)n1cc2c(n1)C(=O)CC1(CCN(C(=O)c3cc(-c4ccccn4)nc4ccccc34)CC1)O2 | 8100 nM
32 | CC(C)(C)n1cc2c(n1)C(=O)CC1(CCN(C(=O)c3cc(-c4ccc(N)cc4)nc4ccccc34)CC1)O2 | 4960 nM
33 | COc1ccc(-c2cc(C(=O)N3CCC4(CC3)CC(=O)c3nn(C(C)(C)C)cc3O4)c3ccccc3n2)cc1 | > 10000 nM

target: T1, Acetyl-CoA carboxylase 1; assay: Inhibition of recombinant human C-terminal His-tagged ACC1 (1 to 2383 residues) expressed in baculovirus infected Sf9 insect cells preincubated for 15 mins followed by substrate addition and measured after 60 mins by ADP-glo luminescence assay; conditions: not given
How it was run: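 Recombinant ACC1 in assay buffer preincubated with inhibitor in DMSO for 15 min at room temperature. Reaction started with substrate mixture and run 60 min at room temperature. Stopped with ADP-Glo reagent for 40 min, then detection reagent for 40 min to convert ADP to ATP, read by luminescence. Mean of two independent experiments.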

Row | SMILES | IC50
34 | Cc1ccccc1-c1cc(C(=O)N2CCC3(CC2)CC(=O)c2nn(C(C)(C)C)cc2O3)c2ccccc2n1 | > 100 nM
35 | CC(C)(C)n1cc2c(n1)C(=O)CC1(CCN(C(=O)c3cc(N4CCNCC4)nc4ccccc34)CC1)O2 | > 20 nM
36 | COc1cc(C(=O)N2CCC3(CC2)CC(=O)c2nn(C(C)(C)C)cc2O3)c2ccccc2n1 | > 100 nM
37 | CC(C)(C)n1cc2c(n1)C(=O)CC1(CCN(C(=O)c3cc(-c4ccc(Cl)cc4)nc4ccccc34)CC1)O2 | 6.09 nM
38 | CC(C)(C)n1cc2c(n1)C(=O)CC1(CCN(C(=O)c3cc(-c4ccccc4)nc4ccccc34)CC1)O2 | 6 nM
39 | CCOc1cc(C(=O)N2CCC3(CC2)CC(=O)c2nn(C(C)(C)C)cc2O3)c2ccccc2n1 | > 100 nM
40 | Cc1cc(C(=O)N2CCC3(CC2)CC(=O)c2nn(C(C)(C)C)cc2O3)c2ccccc2n1 | > 20 nM
41 | CC(C)(C)n1cc2c(n1)C(=O)CC1(CCN(C(=O)c3cc(N4CCOCC4)nc4ccccc34)CC1)O2 | > 20 nM
42 | CC(C)(C)n1cc2c(n1)C(=O)CC1(CCN(C(=O)c3cc(-c4ccccn4)nc4ccccc34)CC1)O2 | 13.8 nM
43 | CC(C)(C)n1cc2c(n1)C(=O)CC1(CCN(C(=O)c3cc(-c4ccc(N)cc4)nc4ccccc34)CC1)O2 | 1.29 nM
44 | COc1ccc(-c2cc(C(=O)N3CCC4(CC3)CC(=O)c3nn(C(C)(C)C)cc3O4)c3ccccc3n2)cc1 | 3.18 nM

system: not listed separately; assay: Cytotoxicity against HUVEC assessed as cell viability at 100 uM after 72 hrs by MTT assay relative to control; type: cell-based; conditions: human, HUVEC cells, read-out: Activity
How it was run: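 HUVEC kept in RPMI 1640 with 10% FBS at 37 °C, 5% CO2. Seeded at 3×10^3 per well and treated at 100 µM for 72 h after 24 h attachment. Viability by MTT with absorbance at 550 nm, as percent of control. Mean ± SD, n=3.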

Row | SMILES | viability at 72 h, 100 µM
45 | Cc1ccccc1-c1cc(C(=O)N2CCC3(CC2)CC(=O)c2nn(C(C)(C)C)cc2O3)c2ccccc2n1 | 38.6%
46 | CC(C)(C)n1cc2c(n1)C(=O)CC1(CCN(C(=O)c3cc(N4CCNCC4)nc4ccccc34)CC1)O2 | 102%
47 | COc1cc(C(=O)N2CCC3(CC2)CC(=O)c2nn(C(C)(C)C)cc2O3)c2ccccc2n1 | 98.6%
48 | CC(C)(C)n1cc2c(n1)C(=O)CC1(CCN(C(=O)c3cc(-c4ccc(Cl)cc4)nc4ccccc34)CC1)O2 | 87.3%
49 | CC(C)(C)n1cc2c(n1)C(=O)CC1(CCN(C(=O)c3cc(-c4ccccc4)nc4ccccc34)CC1)O2 | 97.3%
50 | CCOc1cc(C(=O)N2CCC3(CC2)CC(=O)c2nn(C(C)(C)C)cc2O3)c2ccccc2n1 | 96.1%
51 | Cc1cc(C(=O)N2CCC3(CC2)CC(=O)c2nn(C(C)(C)C)cc2O3)c2ccccc2n1 | 101%
52 | CC(C)(C)n1cc2c(n1)C(=O)CC1(CCN(C(=O)c3cc(N4CCOCC4)nc4ccccc34)CC1)O2 | 34.4%
53 | CC(C)(C)n1cc2c(n1)C(=O)CC1(CCN(C(=O)c3cc(-c4ccccn4)nc4ccccc34)CC1)O2 | 104%
54 | CC(C)(C)n1cc2c(n1)C(=O)CC1(CCN(C(=O)c3cc(-c4ccc(N)cc4)nc4ccccc34)CC1)O2 | 84.8%
55 | COc1ccc(-c2cc(C(=O)N3CCC4(CC3)CC(=O)c3nn(C(C)(C)C)cc3O4)c3ccccc3n2)cc1 | 102%

target: T1, Acetyl-CoA carboxylase 1; assay: Inhibition of recombinant human C-terminal His-tagged ACC1 (1 to 2383 residues) expressed in baculovirus infected Sf9 insect cells at 5 uM preincubated for 15 mins followed by substrate addition and measured after 60 mins by ADP-glo luminescence assay relative to control; conditions: not given

Row | SMILES | inhibition
56 | Cc1ccccc1-c1cc(C(=O)N2CCC3(CC2)CC(=O)c2nn(C(C)(C)C)cc2O3)c2ccccc2n1 | 95.5%
57 | CC(C)(C)n1cc2c(n1)C(=O)CC1(CCN(C(=O)c3cc(N4CCNCC4)nc4ccccc34)CC1)O2 | 97.6%
58 | COc1cc(C(=O)N2CCC3(CC2)CC(=O)c2nn(C(C)(C)C)cc2O3)c2ccccc2n1 | 93.8%
59 | CC(C)(C)n1cc2c(n1)C(=O)CC1(CCN(C(=O)c3cc(-c4ccc(Cl)cc4)nc4ccccc34)CC1)O2 | 104%
60 | CC(C)(C)n1cc2c(n1)C(=O)CC1(CCN(C(=O)c3cc(-c4ccccc4)nc4ccccc34)CC1)O2 | 101%
61 | CCOc1cc(C(=O)N2CCC3(CC2)CC(=O)c2nn(C(C)(C)C)cc2O3)c2ccccc2n1 | 93.9%
62 | Cc1cc(C(=O)N2CCC3(CC2)CC(=O)c2nn(C(C)(C)C)cc2O3)c2ccccc2n1 | 93.6%
63 | CC(C)(C)n1cc2c(n1)C(=O)CC1(CCN(C(=O)c3cc(N4CCOCC4)nc4ccccc34)CC1)O2 | 97.7%
64 | CC(C)(C)n1cc2c(n1)C(=O)CC1(CCN(C(=O)c3cc(-c4ccccn4)nc4ccccc34)CC1)O2 | 103%
65 | CC(C)(C)n1cc2c(n1)C(=O)CC1(CCN(C(=O)c3cc(-c4ccc(N)cc4)nc4ccccc34)CC1)O2 | 101%
66 | COc1ccc(-c2cc(C(=O)N3CCC4(CC3)CC(=O)c3nn(C(C)(C)C)cc3O4)c3ccccc3n2)cc1 | 101%

system: A549; assay: Antiproliferative activity against human A549 cells assessed as cell growth inhibition after 72 hrs by MTT assay; type: functional, cell-based; conditions: A549, 72 h; how it was run: as §1

Row | SMILES | IC50
67 | Cc1ccccc1-c1cc(C(=O)N2CCC3(CC2)CC(=O)c2nn(C(C)(C)C)cc2O3)c2ccccc2n1 | 1880 nM
68 | CC(C)(C)n1cc2c(n1)C(=O)CC1(CCN(C(=O)c3cc(N4CCNCC4)nc4ccccc34)CC1)O2 | > 10000 nM
69 | COc1cc(C(=O)N2CCC3(CC2)CC(=O)c2nn(C(C)(C)C)cc2O3)c2ccccc2n1 | > 10000 nM
70 | CC(C)(C)n1cc2c(n1)C(=O)CC1(CCN(C(=O)c3cc(-c4ccc(Cl)cc4)nc4ccccc34)CC1)O2 | 2330 nM
71 | CC(C)(C)n1cc2c(n1)C(=O)CC1(CCN(C(=O)c3cc(-c4ccccc4)nc4ccccc34)CC1)O2 | 1940 nM
72 | CCOc1cc(C(=O)N2CCC3(CC2)CC(=O)c2nn(C(C)(C)C)cc2O3)c2ccccc2n1 | > 10000 nM
73 | Cc1cc(C(=O)N2CCC3(CC2)CC(=O)c2nn(C(C)(C)C)cc2O3)c2ccccc2n1 | > 10000 nM
74 | CC(C)(C)n1cc2c(n1)C(=O)CC1(CCN(C(=O)c3cc(N4CCOCC4)nc4ccccc34)CC1)O2 | > 10000 nM
75 | CC(C)(C)n1cc2c(n1)C(=O)CC1(CCN(C(=O)c3cc(-c4ccccn4)nc4ccccc34)CC1)O2 | 7720 nM
76 | CC(C)(C)n1cc2c(n1)C(=O)CC1(CCN(C(=O)c3cc(-c4ccc(N)cc4)nc4ccccc34)CC1)O2 | 970 nM
77 | COc1ccc(-c2cc(C(=O)N3CCC4(CC3)CC(=O)c3nn(C(C)(C)C)cc3O4)c3ccccc3n2)cc1 | 3740 nM

Source: ChEMBL document CHEMBL4732112, “Synthesis and in vitro evaluation of novel spiroketopyrazoles as acetyl-CoA carboxylase inhibitors and potential antitumor agents” (Eur J Med Chem, 2021)
